For three compounds, Activity and IC50 results are on record in ChEMBL document CHEMBL3414449, “DUPA conjugation of a cytotoxic indenoisoquinoline topoisomerase I inhibitor for selective prostate cancer cell targeting” (J Med Chem, 2015).

Structures are written as SMILES. Active and inactive are the calls of the source. The rule behind the calls is not given here.

Data set [1] has as its system CWR22R. Description: Antitumor activity against human 22Rv1 cells xenografted in nu/nu mouse assessed as reduction in tumor mass at 2 umol/kg, ip administered as single dose on alternative days, 3 days/week for 3 weeks by hematoxylin and eosin staining. The class given is functional, organism-based. In general terms: Xenograft models place foreign cells or tissue in a host animal.

Data set [2] deals with Mus musculus. Description: Toxicity in human 22Rv1 cells xenografted nu/nu mouse at 2 umol/kg, ip administered as single dose on alternative days, 3 days/week for 3 weeks. The class given is organism-based, CWR22R. The settings on record: in vivo. The procedure, abridged:
(§1)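 Male nu/nu mice, 5–6 weeks old, given 2 × 10^6 22RV1 cells in 20% HC Matrigel in the right shoulder. Dosing began at tumor ~100 mm3, 5 mice/group, ip in sterile saline (100 μL). Tumors measured by caliper every 2–3 days, volume = 0.5 × L × W2. Body weight recorded at each dosing. Live mice counted per dose. Untreated controls got saline.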

Data set [3] deals with CWR22R. Nature of the data set: Antitumor activity against human 22Rv1 cells xenografted in nu/nu mouse assessed as regression of tumor growth at 2 umol/kg, ip administered as single dose on alternative days, 3 days/week for 3 weeks. In kind it is functional, organism-based. The procedure, abridged:
as §1

Data set [4] has as its system CWR22R. Description: Cytotoxicity against human 22Rv1 cells after 2 hrs by [3H]thymidine incorporation assay. In kind it is functional, cell-based. Put shortly: (§2)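 22RV1 cells seeded at 50 000/well and grown to monolayer over 24–48 h. Drug pulse in fresh medium at 37 °C for 2 h or 24 h, then washed and chased 66 h. Labelled with 3H-thymidine (1 mCi/mL) for 4 h, TCA-precipitated, NaOH-solubilized and scintillation counted. IC50 from % incorporation vs log concentration.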
In general terms: Incorporation of labelled thymidine or its analogues reports DNA synthesis.

For data set [5], the system named is Mus musculus. Description: Toxicity in human 22Rv1 cells xenografted nu/nu mouse assessed as induction of mouse death at 2 umol/kg, ip administered as single dose on alternative days, 3 days/week for 3 weeks. Conditions: in vivo. In kind it is organism-based, CWR22R. The procedure, abridged: as §1
In data set [6] the test system is Mus musculus. Nature of the data set: Toxicity in human 22Rv1 cells xenografted nu/nu mouse assessed as effect on body weight at 2 umol/kg, ip administered as single dose on alternative days, 3 days/week for 3 weeks. The class given is organism-based, CWR22R. Conditions: in vivo. The procedure, abridged:
as §1

In data set [7] the test system is CWR22R. Nature of the data set: Antitumor activity against human 22Rv1 cells xenografted in nu/nu mouse assessed as regression of tumor growth at 2 umol/kg, ip administered as single dose on alternative days, 3 days/week for 3 weeks co-administered with 100 fold excess dose of DUPA-Aoc-Phe-Phe-Dap-Asp-Cys reagent. The class given is functional, organism-based. Put shortly: as §1

Data set [8] has as its system CWR22R. Description: Cytotoxicity against human 22Rv1 cells after 24 hrs by [3H]thymidine incorporation assay. In kind it is functional, cell-based. The procedure, abridged: as §2
In data set [9] the target is Glutamate carboxypeptidase 2 (Homo sapiens, UniProt Q04609). Description: Inhibition of PSMA (unknown origin).
Chain of Glutamate carboxypeptidase 2 (Q04609 whole entry): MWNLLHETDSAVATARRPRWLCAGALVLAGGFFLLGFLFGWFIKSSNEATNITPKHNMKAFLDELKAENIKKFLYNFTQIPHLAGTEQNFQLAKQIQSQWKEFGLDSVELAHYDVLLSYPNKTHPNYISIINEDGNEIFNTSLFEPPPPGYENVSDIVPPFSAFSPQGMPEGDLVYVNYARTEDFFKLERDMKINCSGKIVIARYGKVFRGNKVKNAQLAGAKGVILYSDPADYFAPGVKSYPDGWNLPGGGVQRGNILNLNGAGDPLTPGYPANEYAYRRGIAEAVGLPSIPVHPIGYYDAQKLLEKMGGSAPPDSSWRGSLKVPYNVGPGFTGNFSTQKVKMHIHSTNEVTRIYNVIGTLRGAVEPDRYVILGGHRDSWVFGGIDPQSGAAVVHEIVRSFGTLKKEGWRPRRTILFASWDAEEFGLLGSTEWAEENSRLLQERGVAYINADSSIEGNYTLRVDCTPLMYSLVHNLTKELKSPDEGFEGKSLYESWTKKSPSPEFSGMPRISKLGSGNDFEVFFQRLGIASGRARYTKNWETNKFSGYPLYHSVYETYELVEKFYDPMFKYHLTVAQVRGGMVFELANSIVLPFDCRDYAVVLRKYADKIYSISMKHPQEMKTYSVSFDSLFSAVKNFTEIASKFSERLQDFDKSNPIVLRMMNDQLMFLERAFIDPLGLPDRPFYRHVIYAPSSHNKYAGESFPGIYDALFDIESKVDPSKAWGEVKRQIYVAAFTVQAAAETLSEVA

In the case of `COc1cc2c3c(n(CCCN4CCOCC4)c(=O)c2cc1OC)-c1cc(OC)c(OC(=O)OCCSSC[C@H](NC(=O)[C@H](CC(=O)O)NC(=O)[C@@H](N)CNC(=O)[C@H](Cc2ccccc2)NC(=O)[C@H](Cc2ccccc2)NC(=O)CCCCCCCNC(=O)CC[C@H](NC(=O)N[C@@H](CCC(=O)O)C(=O)O)C(=O)O)C(=O)O)cc1C3=O`, the outcome in the data set on CWR22R [1] and in the data set with CWR22R [3] was Active. The Activity result in the data set on Mus musculus [2], in the data set with Mus musculus [5] and in the data set with Mus musculus [6] was “Non-toxic” throughout. Also, the IC50 (usually the concentration that gives 50% inhibition) was “Not Active” with CWR22R [4] (cwr22r) and 11.4 nM with CWR22R [8]. Besides, the outcome in the data set on CWR22R [7] was inactive.
On to `COc1cc2c(cc1O)C(=O)c1c-2n(CCCN2CCOCC2)c(=O)c2cc(OC)c(OC)cc12`, for which the Activity result in the data set on Mus musculus [2] was “Toxic”; with Mus musculus [5], “Toxic”; with Mus musculus [6] it was “Non-toxic”. Moreover, the result in the data set with CWR22R [3] was Active. Also, in the data set with CWR22R [4] (Homo sapiens, 22Rv1, read-out: IC50), the IC50 came to 2 nM.
The compound `O=C(O)CC[C@H](NC(=O)N[C@@H](CCC(=O)O)C(=O)O)C(=O)O` yielded an IC50 in data set [9] of 47 nM.
